Platelet DG rel – inhibitors of platelet dense granule secretion, primary screen, cell-based, MLPCN, human platelets | human platelet-rich plasma, SFLLRN dense granule ATP release, luminescence | inhibition, %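 (compounds screened at 7.5 µM in platelet-rich plasma)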 | 300,000 compounds, 0.22% hits;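 active = mean replicate score, as percent of positive control, at or above 50; inconclusive = mean below 50 but at least one replicate at or above 50; inactive = mean and every replicate below 50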
TRAIL sens C8 – viability loss with TRAIL in NB7+C8 cells, primary screen, TRAIL sensitizer project, cell-based, ATPlite luminescence. inhibition (viability loss, TRAIL sensitization), % at 10 µM. 360,000 compounds, 1% hits;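 active = compounds causing at least 50% loss of cell viability in the single-dose screen, relative to plate controls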
FLuc act counter – FLuc activators, initial screening, artefact control for FLuc-dependent activation tests, biochemical, ATPlite luminescence; activation factor at 10 µM; 200,000 tested, under 10 active; ATPlite luciferase biochemical, 10 min; 0 = ATP-free wells, 1 = DMSO control; Luciferin 4-monooxygenase (Photinus pyralis), P08659;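 active = luciferase activation factor, scaled between plate controls, of at least 2 with compound at 10 µM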
Target sequence (P08659 whole entry, looked up): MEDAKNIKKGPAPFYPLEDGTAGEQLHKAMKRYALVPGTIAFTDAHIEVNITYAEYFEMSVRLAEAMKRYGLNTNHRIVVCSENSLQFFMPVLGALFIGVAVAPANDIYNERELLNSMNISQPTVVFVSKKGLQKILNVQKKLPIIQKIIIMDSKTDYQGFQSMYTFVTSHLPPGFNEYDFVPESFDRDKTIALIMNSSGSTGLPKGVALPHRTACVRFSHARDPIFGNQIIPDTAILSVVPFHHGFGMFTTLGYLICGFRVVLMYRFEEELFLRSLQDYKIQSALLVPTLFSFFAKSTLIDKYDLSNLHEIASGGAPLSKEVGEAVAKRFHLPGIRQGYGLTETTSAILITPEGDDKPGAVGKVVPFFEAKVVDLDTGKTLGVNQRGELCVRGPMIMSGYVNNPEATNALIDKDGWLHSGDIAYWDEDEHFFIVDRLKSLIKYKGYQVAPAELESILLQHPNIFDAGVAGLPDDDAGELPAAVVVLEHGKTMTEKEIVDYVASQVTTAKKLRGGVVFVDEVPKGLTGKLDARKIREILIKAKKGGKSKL
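Material: luciferase plus luciferin reagent, cell-free. Medium: PBS buffer for ATP. Also added: ATP substrate, dispensed from a 10.24 µM working solution in PBS. Doses: test compounds dosed from 2 mM stocks in 100% DMSO. Incubation: 10 min post-reagent at room temperature. Technique: light output (luminescence). Read-out basis: luminescence gain marking luciferase activators.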
FLuc inh counter – firefly luciferase enzyme inhibitors, primary screen, artefact control for luciferase-based inhibitor screens, biochemical, luminescence, ATPLite; Luciferin 4-monooxygenase (Photinus pyralis), P08659; 10 min; inhibition, % at 10 µM; 200,000 compounds, 1.5% hits; AID 1006, 2008;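 active = inhibition above about 50% when tested at 10 µM, limit read from the data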
PPC-1+TRAIL kill – compounds killing PPC-1 cancer cells with TRAIL present, primary screen, TRAIL potentiator project, ATPLite luminescence, uHTS; PPC-1 cells + TRAIL, ATPLite viability luminescence; cell killing (% activity), % at 4 µM or 5 µM; 220,000 compounds, 0.41% hits; AID 1443, 2008;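 active = cell killing above 50% in the first pass at 4 µM, then a duplicate retest at 5 µM averaging 50% or more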
PPC-1 tox – cytotoxicity in PPC-1 cells, confirmation, cytotoxicity control for TRAIL apoptosis potentiator project, cell-based, ATP content luminescence | AID 1447, 2008 | 1,200 compounds, 50% hits | cytotoxicity, % at 5 µM | PPC-1 viability, ATPlite luminescence, overnight | shares compounds with PPC-1+TRAIL kill;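 active = reconfirmed compounds whose average cytotoxicity reaches 50% or more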
Hits are given with their value; n = inactive; u = inconclusive; x = no result given. Only some compounds are listed: those with a hit (about 1.6% of all), similar ones and a draw of the others.

SMILES | Platelet DG rel | TRAIL sens C8 | FLuc act counter | FLuc inh counter | PPC-1+TRAIL kill | others
C[C@@H]1CN([C@@H](C)CO)C(=O)CCCn2nncc2CO[C@H]1CN(C)C(=O)c1ccncc1 | x | n | x | x | x
O=C(N/N=C/c1c(Cl)[nH]c2ccccc12)c1ccc2c(c1)OCCO2 | n | 66 | x | x | 65 | PPC-1 tox=64
Cc1cccc(-n2cccc2)c1C#N | n | n | n | n | n | PPC-1 tox=n
COc1ccc(C(=O)Nc2ccccc2C(=O)N/N=C/c2ccncc2)cc1OC | 64 | 94 | x | x | 96 | PPC-1 tox=96
O=C(N/N=C/c1cc(Br)cs1)c1ccc2c(c1)OCCO2 | n | 69 | x | x | 58 | PPC-1 tox=60
CC1(C)Cc2nc3sc(C(=O)NCCO)c(N)c3cc2CO1 | n | n | n | n | n | PPC-1 tox=n
Cc1ccc(/C=N/NC(=O)c2ccc3c(c2)OCCO3)s1 | n | n | x | x | n | PPC-1 tox=n
Cc1ccc(-c2cc3nc(C)cc(NCc4ccco4)n3n2)cc1 | n | 63 | n | 68 | n | PPC-1 tox=n
CC1=C(C(=O)N(C(C)C)C(C)C)CC(CC(=O)NCC2CCCCC2)C(=O)N1Cc1ccc(C(C)(C)C)cc1 (stereo not drawn) | x | n | x | x | x
COC(=O)c1ccccc1NC(=O)Cn1c(CCC(=O)O)ccc1-c1cccs1 | n | n | n | n | n | PPC-1 tox=n
O=C1c2cccc(O)c2C(=O)c2c(O)cccc21 | n | x | n | n | n
COCn1c(-c2ccc(OC)cc2)nc2ccccc21 | n | n | n | 76 | n | PPC-1 tox=n
C/C(=N\Nc1nc2ccccc2nc1C)c1ccccc1O | n | n | x | x | n
CCOc1ccc(N2C(=O)CC(SCCN)C2=O)cc1 (stereo not drawn) | n | n | n | 57 | n | PPC-1 tox=n
COc1ccc(C(=O)/C=C/Nc2cccc(O)c2)cc1 | 55.1 | 61.7 | n | 95.2 | 81.8 | PPC-1 tox=82.6
CCOC(=O)CNc1c(-c2ccc(O)cc2)nc2ccc(Cl)cn12 | n | n | n | n | n | PPC-1 tox=n
COc1ccc(-n2c(SCC(=O)N3CCCCC3)nnc2-c2cccnc2)cc1 | n | n | n | n | n | PPC-1 tox=n
CCc1nc2ccc(C(=O)NCCCn3ccnc3)cn2c1N(CC)CCOC | x | n | x | x | x
COCCNC(=O)C1(C)CCN(C(=O)c2cc(C(C)(C)C)nn2C)C1 (stereo not drawn) | x | n | x | x | x
CCOC(=O)c1c(NC(=O)c2noc(C)c2[N+](=O)[O-])sc(C(C)=O)c1C | n | n | n | n | n | PPC-1 tox=n
Oc1ccc(-c2csc(Nc3ncccn3)n2)cc1O | n | n | n | 53 | n
COc1cccc(N2CC(C(=O)Nc3nnc(SCC(=O)Nc4ccc(NC(C)=O)cc4)s3)CC2=O)c1 (stereo not drawn) | n | n | x | x | x
Cc1nn(C(C)(C)C)c(C)c1/C=N/OC(=O)Nc1ccc(Cl)cc1 | n | 88 | x | x | 85 | PPC-1 tox=86
C[C@H](CO)N1C[C@H](C)[C@@H](CN(C)Cc2ccc(C(=O)O)cc2)Oc2ncc(-c3ccc(C(=O)N(C)C)cc3)cc2C1=O | x | n | x | x | x
CC(=O)Nc1cc(-c2ccoc2)cn2c(-c3ccccc3)cnc12 | x | n | x | x | x
SMILES | Platelet DG rel | TRAIL sens C8 | FLuc act counter | FLuc inh counter | PPC-1+TRAIL kill | others
Cc1ccc2nc(-c3ccccc3)cn2c1 | 73 | 90 | n | 96 | 90 | PPC-1 tox=88
Oc1c(Cl)cc(CN2CCOCC2)c2cccnc12 | x | n | x | x | x
Cc1ccc(/C=[N+](\[O-])c2ccc(N(C)C)cc2)c2nsnc12 | n | n | n | 72 | n
Cn1c(CNC(=O)Cc2ccc3c(c2)OCO3)nnc1SCc1ccccc1 | x | n | n | n | n | PPC-1 tox=n
Cc1ccccc1-c1cc2c(nn1)-c1ccccc1C2=O | n | 55 | n | 77 | n | PPC-1 tox=n
CCC(C)(C)c1ccc(OCCCC[n+]2cccc(C)c2C)c(C(C)(C)CC)c1 | n | n | x | x | 62 | PPC-1 tox=58
C/C(=N\NC(=O)c1ccc2c(c1)OCCO2)c1ccccc1 | 71 | n | x | x | 65 | PPC-1 tox=64
Cc1nn(-c2ccccc2)c(C)c1/C=N/NC(=O)c1cc(-c2ccc(Cl)s2)[nH]n1 | n | 46.5 | n | n | n
FC(F)(F)c1nnc(-c2ccccc2)nc1Sc1ccccc1 | n | n | n | n | n
COc1ccc(OC)c(N(CCN2C(=O)c3ccccc3C2=O)C(=O)CCl)c1 | x | 94.3 | x | x | x
CCOC(=O)N1N=C(c2ccc(OC)cc2)CC1(O)C(F)(F)F (stereo not drawn) | n | n | n | n | n
Cc1ccc(-c2c(C#N)c(N)n(-c3ccc(C)cc3)c(=O)c2C#N)cc1 | u | n | n | n | n

Compound activity: PubChem, several laboratories
